Values after ≈ are worked out from the molar mass of the structure shown. Active and inactive are the calls of the source. The rule behind the calls is not given here.
Columns and labels:
[1] = tested on: Human alphaherpesvirus 2; experiment: (§1) In vitro minimum inhibitory concentration against herpes simplex virus-2 (HSV-2) by plaque-reduction assay in vero cells; assay type: functional, organism-based
Outline: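 Vero monolayers (2 days old, confluent; Hank's MEM + 5% inactivated FCS, 37 °C, 2% CO2) infected with ~80 PFU; after 1-h adsorption, overlay of M199/5% FCS with 1:150 human immune serum globulin plus serial 2-fold compound dilutions (1:200 from DMSO). 3 d incubation, glutaraldehyde fix, crystal violet stain, plaque count. MIC = lowest concentration giving 50% plaque reduction; mean of ≥2 experiments.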

[2] = tested on: Human alphaherpesvirus 2; experiment: In vitro maximum tolerated level against herpes simplex virus-2 (HSV-2) by plaque-reduction assay in vero cells; assay type: functional
[3] = tested on: Human alphaherpesvirus 2; experiment: (§2) Minimum effective dose against herpes simplex virus-2 (HSV-2) by oral administration in female mice.; assay type: functional, organism-based
Outline: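 Swiss female ICR mice (13–15 g) infected intravaginally with HSV-2 (Curtis) at a dose set for 80% mortality. Compound suspended in 1% gum tragacanth/2% Tween 80, given intragastrically at serial 2-fold doses, 20 mice per dose, 2 h before infection then twice daily for 5 d. Mortality followed 14 d; MED = lowest dose with survival differing from placebo (Mantel-Cox, Breslow).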

[4] = tested on: Human alphaherpesvirus 2; experiment: In vivo maximum tolerated dose against herpes simplex virus-2 (HSV-2) by oral administration in female mice; assay type: functional
[5] = tested on: Human alphaherpesvirus 2; experiment: as §1; assay type: functional
[6] = tested on: Human alphaherpesvirus 2; experiment: as §2; assay type: functional; settings: Human alphaherpesvirus 2, po; read-out: MED

Row | MIC [1] | Structure (SMILES) | MTL [2] [µg/mL] | MED [3] | MTD [4] [mg/kg] | MIC [5] [µg/mL] | minimal effective dose [6] [mg/kg]
1 | inactive | CCn1cc(C(=O)NOC)c(=O)c2ccc(-c3ccncc3)cc21 | 25 |  |  |  | 
2 | inactive | CCn1cc(C(=O)NCCN)c(=O)c2ccc(-c3ccncc3)cc21 | >100 |  |  |  | 
3 | inactive | NC(=O)c1csc2cc(-c3ccncc3)ccc2c1=O | >100 |  |  |  | 
4 | inactive | CCn1cc(C(N)=O)c(=O)c2ccc(-c3cnc(C)s3)cc21 | >100 |  |  |  | 
5 |  | NC(=O)c1cn(C2CC2)c2cc(-c3ccncc3)ccc2c1=O | 25 | inactive | 25 | 4 (≈ 13.1 µM) | 
6 | inactive | CCn1cc(C(N)=O)c(=O)c2ccc(-c3ccc(N)cc3)cc21 | 6.25 |  |  |  | 
7 |  | CCn1cc(C(N)=O)c(=O)c2ccc(-c3ccccn3)cc21 | 25 | inactive | 100 | 14 (≈ 47.7 µM) | 
8 |  | CCn1cc(C(N)=O)c(=O)c2ccc(-c3ccncc3)cc21 | 12.5 |  | 50 | 6.5 (≈ 22.2 µM) | 50
9 |  | CCn1c(N)c(C(N)=O)c(=O)c2ccc(-c3ccncc3)cc21 | >12.5 |  | >100 | 9 (≈ 29.2 µM) | 
10 | inactive | CCn1cc(C(N)=O)c(=O)c2ccc(Cl)cc21 | >100 |  |  |  | 
11 | inactive | CCn1cc(C2=NCCO2)c(=O)c2ccc(-c3ccncc3)cc21 | 12.5 |  |  |  | 
12 |  | CCn1cc(C(=O)NC)c(=O)c2ccc(-c3ccncc3)cc21 | >25 |  | 50 | 9 (≈ 29.3 µM) | 50
13 |  | Cc1ccc(-n2cc(C(N)=O)c(=O)c3ccc(-c4ccncc4)cc32)cc1 | >25 | inactive | 50 | 0.63 (≈ 1.77 µM) | 
14 | inactive | NC(=O)c1cn(-c2ccc(F)cc2)c2cc(Cl)ccc2c1=O | >12.5 |  |  |  | 
15 |  | NC(=O)c1c(O)c2ccc(-c3ccncc3)cc2n(-c2ccc(F)cc2)c1=O | >100 |  |  | 11 (≈ 29.3 µM) | 
16 |  | NC(=O)c1cn(-c2ccc(Cl)c(Cl)c2)c2cc(-c3ccncc3)ccc2c1=O | >100 |  | 100 | 0.52 (≈ 1.27 µM) | 50
17 |  | Cc1cc(-c2ccc3c(=O)c(C(N)=O)cn(-c4ccc(F)cc4)c3c2)on1 | >100 | inactive | >200 | 0.26 (≈ 0.716 µM) | 
18 | inactive | CCn1cc(C(N)=O)c(=O)c2ccc(-c3ccccc3)cc21 | 50 |  |  |  | 
19 |  | NC(=O)c1cn(-c2ccc(F)cc2)c2cc(-c3ccccc3)ccc2c1=O | 12.5 | inactive | >200 | 0.82 (≈ 2.29 µM) | 
20 | inactive | NC(=O)c1cn(-c2ccc(F)cc2)c2cc(Br)ccc2c1=O | 6.25 |  |  |  | 

Row | MIC [1] | Structure (SMILES) | MTL [2] [µg/mL] | MED [3] | MTD [4] [mg/kg] | MIC [5] [µg/mL] | minimal effective dose [6] [mg/kg]
21 |  | Cc1cc(-c2ccc3c(=O)c(C(N)=O)cn(-c4ccc(F)cc4)c3c2)sn1 | >100 | inactive | >100 | 0.25 (≈ 0.659 µM) | 
22 | inactive | CCn1cc(C(=O)N(C)C)c(=O)c2ccc(-c3ccncc3)cc21 | >100 |  |  |  | 
23 | inactive | CCn1cc(C(N)=O)c(=O)c2ccc(-n3ccnc3)cc21 | 50 |  |  |  | 
24 |  | NC(=O)c1cn(-c2ccccc2)c2cc(-c3ccncc3)ccc2c1=O | 6.25 |  | 50 | 0.78 (≈ 2.28 µM) | 25
25 |  | NC(=O)c1cn(-c2ccc(Br)cc2)c2cc(-c3ccncc3)ccc2c1=O | >12.5 |  | 50 | 0.47 (≈ 1.12 µM) | 50
26 |  | Oc1nc2c(O)c3ccc(-c4ccncc4)cc3n(-c3ccc(F)cc3)c-2n1 | >100 |  |  |  | 
27 | inactive | CCn1cc(C(=O)NCCN(C)C)c(=O)c2ccc(-c3ccncc3)cc21 | >100 |  |  |  | 
28 |  | CCn1cc(C(N)=O)c(=O)c2ccc(-c3ccno3)cc21 | 12.5 | inactive | >200 | 5 (≈ 17.6 µM) | 
29 |  | CCn1cc(C(N)=O)c(=O)c2ccc(-c3cccnc3)cc21 | 50 | inactive | 100 | 12 (≈ 40.9 µM) | 
30 | inactive | NC(=O)c1cn(CCO)c2cc(-c3ccncc3)ccc2c1=O | 50 |  |  |  | 
31 | inactive | CCn1cc(C(N)=O)c(=O)c2ccc(-c3ccc([N+](=O)[O-])cc3)cc21 | >100 |  |  |  | 
32 | inactive | CCCn1cc(C(N)=O)c(=O)c2ccc(-c3ccncc3)cc21 | 6.25 |  |  |  | 
33 |  | NC(=O)c1cn(-c2ccc(Cl)cc2)c2cc(-c3ccncc3)ccc2c1=O | >25 |  | 100 | 0.4 (≈ 1.06 µM) | 50
34 |  | C=CCn1cc(C(N)=O)c(=O)c2ccc(-c3ccncc3)cc21 | 6.25 | inactive | <50 | 2.9 (≈ 9.5 µM) | 
35 | inactive | CCn1cc(C2=NCCN2)c(=O)c2ccc(-c3ccncc3)cc21 | >100 |  |  |  | 
36 |  | Cc1ccc(-n2cc(C(N)=O)c(=O)c3ccc(-c4ccncc4)cc32)cc1C | >100 | inactive | >200 | 1 (≈ 2.71 µM) | 
37 |  | CCn1c(=O)c(C(N)=O)c(O)c2ccc(-c3ccncc3)cc21 | 6.25 |  | 100 | 2.1 (≈ 6.79 µM) | 100
38 | inactive | CCn1cc(C(N)=O)c(=O)c2ccccc21 | 50 |  |  |  | 
39 | inactive | CCn1cc(C(=O)NCCO)c(=O)c2ccc(-c3ccncc3)cc21 | 25 |  |  |  | 
40 |  | CCn1cc(C(N)=O)c(=O)c2ccc(-c3cc(C)no3)cc21 | >100 | inactive | >200 | 12 (≈ 40.4 µM) | 

Row | MIC [1] | Structure (SMILES) | MTL [2] [µg/mL] | MED [3] | MTD [4] [mg/kg] | MIC [5] [µg/mL] | minimal effective dose [6] [mg/kg]
41 |  | NC(=O)c1cn(-c2cccc(F)c2)c2cc(-c3ccncc3)ccc2c1=O | >25 |  | 50 | 0.71 (≈ 1.98 µM) | 50
42 |  | NC(=O)c1cn(-c2ccncc2)c2cc(-c3ccncc3)ccc2c1=O | >200 |  | 75 | 7.2 (≈ 21 µM) | 75
43 |  | NC(=O)c1c(O)c2ccc(-c3ccncc3)cc2n2c1nc1ccccc12 | 0.4 |  |  |  | 
44 |  | NC(=O)c1cn(Cc2ccc(Cl)c(Cl)c2)c2cc(-c3ccncc3)ccc2c1=O | >100 | inactive | >100 | 1.7 (≈ 4.01 µM) | 
45 |  | CCC(=O)c1c(O)c2ccc(-c3ccncc3)cc2n(-c2ccc(F)cc2)c1=O |  |  |  | > 100 | 
46 | inactive | CCn1cc(C(=O)O)c(=O)c2ccc(-c3ccncc3)cc21 [ROSOXACIN] | >200 |  |  |  | 
47 |  | Cn1cc(C(N)=O)c(=O)c2ccc(-c3ccncc3)cc21 | >25 | inactive | 25 | 4.6 (≈ 16.5 µM) | 
48 | inactive | NC(=O)c1cnc2cc(-c3ccncc3)ccc2c1O | 12.5 |  |  |  | 
49 | inactive | CCn1c(C)c(C(N)=O)c(=O)c2ccc(-c3ccncc3)cc21 | 50 |  |  |  | 
50 | inactive | CCn1cc(C(N)=O)c(=O)c2ccc(F)cc21 | 50 |  |  |  | 
51 |  | CCn1cc(C(N)=O)c(=O)c2ccc(-c3c(C)cncc3C)cc21 | 12.5 | inactive | 25 | 9.9 (≈ 30.8 µM) | 
52 |  | COc1ccc(-n2cc(C(N)=O)c(=O)c3ccc(-c4ccncc4)cc32)cc1 | >25 | inactive | 50 | 1.3 (≈ 3.5 µM) | 
53 |  | CCCCn1cc(C(N)=O)c(=O)c2ccc(-c3ccncc3)cc21 | 6.25 | inactive | 50 | 5.2 (≈ 16.2 µM) | 
54 | inactive | CC(C)(C)c1ccc(-n2cc(C(N)=O)c(=O)c3ccc(-c4ccncc4)cc32)cc1 | >25 |  |  |  | 
55 |  | CCCCCn1cc(C(N)=O)c(=O)c2ccc(-c3ccncc3)cc21 | 6.25 | inactive | 50 | 4.8 (≈ 14.3 µM) | 
56 | inactive | CCn1cc(C(N)=O)c(=O)c2ccc(I)cc21 | >100 |  |  |  | 
57 |  | NC(=O)c1cn(-c2ccc(C(F)(F)F)cc2)c2cc(-c3ccncc3)ccc2c1=O | >100 | inactive | 50 | 1 (≈ 2.44 µM) | 
58 |  | NC(=O)c1cn(-c2ccc(F)cc2F)c2cc(-c3ccncc3)ccc2c1=O | 3.1 | inactive | <25 | 2.2 (≈ 5.83 µM) | 
59 | inactive | CCn1cc(C#N)c(=O)c2ccc(-c3ccncc3)cc21 | 100 |  |  |  | 

Row | Structure (SMILES) | MIC [1] | MTL [2] [µg/mL] | MED [3] | MTD [4] [mg/kg] | MIC [5] [µg/mL] | minimal effective dose [6] [mg/kg]
60 | CCn1cc(C(N)=O)c(=O)c2ccc(N3CCN(C)CC3)cc21 | inactive | 50 |  |  |  | 
61 | NC(=O)c1cn(-c2ccccc2F)c2cc(-c3ccncc3)ccc2c1=O | inactive | 1.6 | inactive | 100 |  | 
